Test results from article PMC2738596 (Biochimica et biophysica acta, 2008).
Entries after “also recorded” stand apart in the source; their conditions may differ. Read-outs that look alike come from different tables or passages of the source. Ends that are not written are not given here.

Assays:
ryanodine-modified RyR2 = ryanodine-modified RyR2 (Canis lupus familiaris, UniProt A0A8I3MT21); test: Peptide/IpTxA action on ryanodine-modified RyR2 in planar lipid bilayers; type: biochemical, dog
cardiac RyR2 [1] = biological target: T1, cardiac RyR2 (Canis lupus familiaris, UniProt A0A8I3MT21); type: biochemical, dog
T1 sequence (A0A8I3MT21 1-4967): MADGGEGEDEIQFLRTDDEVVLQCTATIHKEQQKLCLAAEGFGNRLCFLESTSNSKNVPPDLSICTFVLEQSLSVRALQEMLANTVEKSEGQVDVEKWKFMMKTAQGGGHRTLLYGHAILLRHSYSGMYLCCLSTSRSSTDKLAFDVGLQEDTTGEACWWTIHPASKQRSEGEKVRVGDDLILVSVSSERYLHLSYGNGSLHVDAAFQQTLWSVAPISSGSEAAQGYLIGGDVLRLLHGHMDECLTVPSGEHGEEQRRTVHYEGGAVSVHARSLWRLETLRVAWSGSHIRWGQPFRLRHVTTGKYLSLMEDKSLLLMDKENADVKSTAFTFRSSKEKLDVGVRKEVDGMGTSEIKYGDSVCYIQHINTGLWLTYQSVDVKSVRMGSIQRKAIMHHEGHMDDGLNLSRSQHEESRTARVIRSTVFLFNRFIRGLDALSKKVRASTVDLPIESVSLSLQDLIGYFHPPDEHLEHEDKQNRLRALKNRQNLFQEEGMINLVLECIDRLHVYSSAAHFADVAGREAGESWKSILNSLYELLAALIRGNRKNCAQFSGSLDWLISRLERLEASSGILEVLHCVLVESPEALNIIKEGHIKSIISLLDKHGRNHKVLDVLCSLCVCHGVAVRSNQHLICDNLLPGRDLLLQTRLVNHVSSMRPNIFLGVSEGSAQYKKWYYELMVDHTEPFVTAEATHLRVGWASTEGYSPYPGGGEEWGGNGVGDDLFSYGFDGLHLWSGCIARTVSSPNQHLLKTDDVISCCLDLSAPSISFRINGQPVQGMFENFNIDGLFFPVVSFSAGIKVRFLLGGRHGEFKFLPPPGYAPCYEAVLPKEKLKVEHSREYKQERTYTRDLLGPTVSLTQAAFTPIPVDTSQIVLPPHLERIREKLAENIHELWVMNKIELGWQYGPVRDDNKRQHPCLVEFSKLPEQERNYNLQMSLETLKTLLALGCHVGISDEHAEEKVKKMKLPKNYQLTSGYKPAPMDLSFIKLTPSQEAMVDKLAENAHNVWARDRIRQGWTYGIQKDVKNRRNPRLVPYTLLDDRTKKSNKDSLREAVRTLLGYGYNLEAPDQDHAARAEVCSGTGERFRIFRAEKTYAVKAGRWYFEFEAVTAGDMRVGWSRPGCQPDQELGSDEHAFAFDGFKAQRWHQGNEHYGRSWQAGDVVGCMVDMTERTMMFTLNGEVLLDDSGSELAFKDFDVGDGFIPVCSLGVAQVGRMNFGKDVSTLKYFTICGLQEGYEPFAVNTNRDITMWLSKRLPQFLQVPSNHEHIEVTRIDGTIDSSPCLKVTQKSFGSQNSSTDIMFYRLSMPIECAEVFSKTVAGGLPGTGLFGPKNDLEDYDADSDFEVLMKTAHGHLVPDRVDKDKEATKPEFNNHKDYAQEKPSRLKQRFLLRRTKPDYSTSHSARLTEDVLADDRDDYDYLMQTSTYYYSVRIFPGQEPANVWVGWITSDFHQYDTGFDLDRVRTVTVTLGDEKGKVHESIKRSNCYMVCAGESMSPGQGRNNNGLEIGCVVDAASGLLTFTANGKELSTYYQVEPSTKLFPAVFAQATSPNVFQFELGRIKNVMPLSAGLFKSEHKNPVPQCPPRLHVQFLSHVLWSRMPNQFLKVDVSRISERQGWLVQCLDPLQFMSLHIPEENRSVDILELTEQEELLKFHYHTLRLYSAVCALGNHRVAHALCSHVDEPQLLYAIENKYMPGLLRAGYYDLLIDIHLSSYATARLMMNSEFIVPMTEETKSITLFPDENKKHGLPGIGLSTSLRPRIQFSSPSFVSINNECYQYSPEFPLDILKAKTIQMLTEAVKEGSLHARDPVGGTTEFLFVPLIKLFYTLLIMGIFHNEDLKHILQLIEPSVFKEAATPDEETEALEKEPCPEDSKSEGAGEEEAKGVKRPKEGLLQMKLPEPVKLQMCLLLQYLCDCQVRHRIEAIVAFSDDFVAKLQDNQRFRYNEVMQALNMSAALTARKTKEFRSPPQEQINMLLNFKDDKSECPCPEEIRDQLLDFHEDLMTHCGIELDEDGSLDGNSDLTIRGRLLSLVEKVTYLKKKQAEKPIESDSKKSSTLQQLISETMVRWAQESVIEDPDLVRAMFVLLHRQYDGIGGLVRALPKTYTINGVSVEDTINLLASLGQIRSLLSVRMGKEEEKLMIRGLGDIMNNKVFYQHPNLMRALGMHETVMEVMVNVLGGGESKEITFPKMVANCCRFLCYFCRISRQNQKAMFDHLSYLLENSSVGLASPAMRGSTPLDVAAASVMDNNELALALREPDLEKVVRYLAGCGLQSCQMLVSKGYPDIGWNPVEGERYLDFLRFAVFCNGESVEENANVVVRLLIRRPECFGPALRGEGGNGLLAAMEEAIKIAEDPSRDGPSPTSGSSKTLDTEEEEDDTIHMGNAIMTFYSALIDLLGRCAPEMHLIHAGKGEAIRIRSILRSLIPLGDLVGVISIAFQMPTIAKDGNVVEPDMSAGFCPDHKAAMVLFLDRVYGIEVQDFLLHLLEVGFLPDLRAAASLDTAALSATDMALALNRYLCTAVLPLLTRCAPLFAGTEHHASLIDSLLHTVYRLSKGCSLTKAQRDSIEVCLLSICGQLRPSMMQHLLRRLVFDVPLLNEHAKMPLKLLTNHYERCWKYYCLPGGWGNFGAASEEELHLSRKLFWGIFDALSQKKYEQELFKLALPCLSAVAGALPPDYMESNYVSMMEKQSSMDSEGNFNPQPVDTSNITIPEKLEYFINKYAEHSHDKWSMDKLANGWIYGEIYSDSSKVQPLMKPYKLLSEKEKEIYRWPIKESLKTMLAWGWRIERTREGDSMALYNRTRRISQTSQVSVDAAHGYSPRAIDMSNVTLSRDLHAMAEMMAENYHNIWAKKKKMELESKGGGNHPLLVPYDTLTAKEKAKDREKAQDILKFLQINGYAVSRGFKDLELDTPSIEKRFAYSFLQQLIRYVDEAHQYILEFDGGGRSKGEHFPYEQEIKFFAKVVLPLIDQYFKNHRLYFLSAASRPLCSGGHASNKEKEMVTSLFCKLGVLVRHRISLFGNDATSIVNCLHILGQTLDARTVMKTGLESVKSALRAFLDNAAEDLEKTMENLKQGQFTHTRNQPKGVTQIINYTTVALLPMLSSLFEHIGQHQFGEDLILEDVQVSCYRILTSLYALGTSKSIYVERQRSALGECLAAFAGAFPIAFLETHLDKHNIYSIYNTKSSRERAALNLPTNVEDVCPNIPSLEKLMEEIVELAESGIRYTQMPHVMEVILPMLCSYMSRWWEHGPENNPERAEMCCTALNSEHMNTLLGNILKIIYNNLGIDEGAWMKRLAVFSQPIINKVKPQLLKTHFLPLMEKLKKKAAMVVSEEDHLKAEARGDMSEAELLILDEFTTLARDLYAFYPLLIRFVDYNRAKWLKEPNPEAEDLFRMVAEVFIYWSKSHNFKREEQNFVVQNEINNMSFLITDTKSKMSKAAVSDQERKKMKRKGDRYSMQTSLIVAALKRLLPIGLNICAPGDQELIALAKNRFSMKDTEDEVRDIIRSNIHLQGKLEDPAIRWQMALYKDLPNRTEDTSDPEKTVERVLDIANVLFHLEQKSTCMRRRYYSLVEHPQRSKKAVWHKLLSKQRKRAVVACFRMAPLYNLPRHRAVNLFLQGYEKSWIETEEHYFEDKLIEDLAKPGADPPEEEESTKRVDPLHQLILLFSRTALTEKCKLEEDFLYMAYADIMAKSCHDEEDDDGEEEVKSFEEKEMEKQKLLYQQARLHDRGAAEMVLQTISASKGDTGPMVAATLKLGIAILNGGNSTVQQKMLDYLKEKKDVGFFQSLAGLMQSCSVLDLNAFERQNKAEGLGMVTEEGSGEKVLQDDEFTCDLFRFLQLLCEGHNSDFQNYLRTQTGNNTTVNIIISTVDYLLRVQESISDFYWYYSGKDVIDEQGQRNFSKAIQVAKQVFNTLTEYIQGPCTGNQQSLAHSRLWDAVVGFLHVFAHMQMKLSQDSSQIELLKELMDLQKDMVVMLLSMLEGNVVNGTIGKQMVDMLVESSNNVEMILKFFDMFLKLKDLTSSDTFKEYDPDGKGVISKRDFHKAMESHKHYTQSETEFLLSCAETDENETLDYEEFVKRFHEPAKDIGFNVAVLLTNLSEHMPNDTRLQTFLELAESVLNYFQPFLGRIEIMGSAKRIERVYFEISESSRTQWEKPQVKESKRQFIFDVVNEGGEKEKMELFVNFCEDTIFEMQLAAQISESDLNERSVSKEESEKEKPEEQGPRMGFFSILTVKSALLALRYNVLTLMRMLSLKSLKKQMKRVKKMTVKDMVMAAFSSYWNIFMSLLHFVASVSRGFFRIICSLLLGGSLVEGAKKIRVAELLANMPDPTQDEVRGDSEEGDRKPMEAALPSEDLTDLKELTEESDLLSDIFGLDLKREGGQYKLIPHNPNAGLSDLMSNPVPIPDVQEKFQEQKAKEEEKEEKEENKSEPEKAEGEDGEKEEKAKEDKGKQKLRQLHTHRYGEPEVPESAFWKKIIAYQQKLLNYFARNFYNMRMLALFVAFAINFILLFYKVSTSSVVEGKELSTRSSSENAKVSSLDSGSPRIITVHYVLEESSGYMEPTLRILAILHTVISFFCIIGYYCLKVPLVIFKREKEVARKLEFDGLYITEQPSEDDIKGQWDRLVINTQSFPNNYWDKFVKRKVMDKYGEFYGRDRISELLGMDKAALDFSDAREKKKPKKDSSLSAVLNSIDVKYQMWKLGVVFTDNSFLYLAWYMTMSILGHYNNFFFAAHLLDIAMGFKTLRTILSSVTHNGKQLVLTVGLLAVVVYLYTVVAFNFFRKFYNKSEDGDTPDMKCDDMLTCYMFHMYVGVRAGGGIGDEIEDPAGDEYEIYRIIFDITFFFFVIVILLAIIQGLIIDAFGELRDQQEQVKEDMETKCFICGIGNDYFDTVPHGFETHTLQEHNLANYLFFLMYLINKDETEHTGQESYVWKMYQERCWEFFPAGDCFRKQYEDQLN

cardiac RyR2 [2] = biological target: T1, cardiac RyR2; test: Induction of subconductance states; type: biochemical, dog
Summary of the method: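 Dog ventricular SR microsomes fused into PE/PS/PC (5:4:1) bilayers. Solutions: cis HEPES 250 mM/Tris 118 mM, trans HEPES 250 mM/Ca(OH)2 53 mM, pH 7.4. Cytosolic Ca2+ buffered with BAPTA/dibromo-BAPTA; Ca2+/caffeine-activated channel; peptide added cis. Four-minute records were filtered at 500 Hz (Vm ≥0) or 400 Hz (Vm <0). P_substate = substate time/total time, scored frame-by-frame (100 ms frames, events >3 ms) or from Gaussian-fitted all-points histograms. Paired t-test.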

RyR2 with IpTxA = test: Interaction of peptides with IpTxA-modified RyR2 in planar lipid bilayers; type: biochemical, dog; details: for apparent dissociation constant from RyR2 (1/dwell time): 500 µM KIFMK
Summary of the method: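 Dog cardiac RyR2 was recorded in planar bilayers with HEPES-Ca2+ trans and HEPES-Tris cis at pH 7.4, Ca2+/caffeine-activated, with cytosolic IpTxA at 50 nM and Vm +10 mV. Peptide was then added cis. Block events (dwell time, number, P_block = fraction of time at baseline) were scored frame-by-frame on 4-min records, separately during full openings and during IpTxA-induced substates. Means ± S.E.M.; paired t-test.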

RyR2 (ryanodol-modified) = RyR2 (ryanodol-modified) (Canis lupus familiaris, UniProt A0A8I3MT21); type: biochemical, dog; details: for probability of ryanodol-induced modification: n=5 paired (Fig. 6)
Sequence of RyR2 (ryanodol-modified) (A0A8I3MT21 1-4967): as above

SR microsomes = details: ref [19], [26], [55]; cited from earlier work
RyRs = details: ryanodine locks channels open; ref [3], [45]; cited from earlier work
[3] = Shaker B 2 µM n=4, KIFMK 500 µM n=8
[4] = 500 µM KIFMK, frame by frame analysis
[5] = IpTxA plus ryanodol, +10 mV, 40 min
[6] = ryanodol, control before IpTxA (Fig. 7A, B)

Sequence of ryanodine-modified RyR2 (A0A8I3MT21 1-4967): as above

Compound: CC[C@H](C)[C@H](NC(=O)[C@H](CCCCN)NC(C)=O)C(=O)N[C@@H](Cc1ccccc1)C(=O)N[C@@H](CCSC)C(=O)N[C@@H](CCCCN)C(N)=O [KIFMK, acetyl-KIFMK-amide]
- predominant substate level, of the ryanodine-modified conductance (ryanodine-modified RyR2; KIFMK 500 µM): ~ 52%
- block dwell time (ryanodine-modified RyR2; KIFMK 500 µM, ryanodine-modified, n=6): 29.9 ± 10.5 ms
- increase of block dwell time with ryanodine (ryanodine-modified RyR2; KIFMK 500 µM, n=6): 316 ± 62%
- substate amplitude level 1, of full openings of ryanodine-modified channel (ryanodine-modified RyR2; [3]): 31 ± 1%
- substate amplitude level 2, of full openings of ryanodine-modified channel (ryanodine-modified RyR2; [3]): 51 ± 1%
- substate amplitude level 3, of full openings of ryanodine-modified channel (ryanodine-modified RyR2; [3]): 75 ± 1%
- decrease of probability of block on changing 0 mV to +20 mV (ryanodine-modified RyR2; in the presence of ryanodine): 83%
- decrease of probability of substates on changing 0 mV to +20 mV (ryanodine-modified RyR2; in the presence of ryanodine): 61%
- duration of block events (cardiac RyR2 [1]; 0 mV): intermediate duration
- mean duration of block events (cardiac RyR2 [1]; 0 mV, Peptide A n=4, KIFMK n=6, mean ± SEM): 5.3 ± 0.3 ms
- d (fraction of the membrane potential acting at the site) (cardiac RyR2 [1]; Woodhull fit, z = 6 Peptide A, 7 Shaker B, 2 KIFMK): 1.2 ± 0.3
- increase in frequency of substates (cardiac RyR2 [2]; 500 µM KIFMK vs before addition, n=5 paired observations): 37 ± 9 times
- substate level 1, of full conductance (cardiac RyR2 [2]; [4]): ~ 27.3 ± 0.3%
- substate level 2, of full conductance (cardiac RyR2 [2]; [4]): ~48.6 ± 0.7%
- substate level 3, of full conductance (cardiac RyR2 [2]; [4]): ~72.3 ± 0.5%
- frequency of substates (cardiac RyR2 [2]; 500 µM KIFMK, n=5 paired observations, control 0.9 ± 0.3): 22.1 ± 4.4 events/min
- substate amplitude level 1, in the absence of ryanodine (cardiac RyR2 [2]; KIFMK, n=8): 27 ± 1%
- substate amplitude level 3, in the absence of ryanodine (cardiac RyR2 [2]; KIFMK, n=8): 74 ± 2%
- substate level, ~30% of full RyR2 conductance (cardiac RyR2 [2]; discussion summary): ~ 30%
- substate level, ~50% of full RyR2 conductance (cardiac RyR2 [2]; discussion summary): ~50%
- substate level, ~70% of full RyR2 conductance (cardiac RyR2 [2]; discussion summary): ~70%
- action during IpTxA-induced substates versus full openings (RyR2 with IpTxA; 50 nM IpTxA, +10 mV, Peptide A 20 µM, Shaker B 40 µM, KIFMK 500 µM): able to block the IpTxA-modified channel; also recorded: the probability of blocking the channels was significantly lower during IpTxA-induced substates than during full openings
- apparent dissociation constant from RyR2 (1/dwell time) (RyR2 with IpTxA; during IpTxA substates, 50 nM IpTxA, +10 mV): 3.1 s⁻¹
- apparent dissociation constant from RyR2 (1/dwell time) (RyR2 with IpTxA; during full openings, 50 nM IpTxA, +10 mV): 166 s⁻¹
- action during IpTxA-ryanodine sub-substates (RyR2 with IpTxA; ryanodine-modified RyR2 with IpTxA, results not shown): only induced some block events

Compound: Cn1c(=O)c2c(ncn2C)n(C)c1=O [caffeine]
- Po with Ca2+ and caffeine (cardiac RyR2 [1]; most channels, Ca2+ 10 µM + caffeine 5 mM, before peptides): > 0.9

Compound: CC(C)[C@@]1(O)[C@@H](O)[C@@]2(O)[C@@]3(C)C[C@]4(O)O[C@@]5([C@H](O)[C@@H](C)CC[C@]35O)[C@@]2(O)[C@]14C [ryanodol]
- probability of R (ryanodol alone) after IpTxA (RyR2 (ryanodol-modified); 50 nM IpTxA): decreased dramatically
- probability of ryanodol-induced modification (RyR2 (ryanodol-modified); 20 µM ryanodol, 0 mV, before Peptide A): 0.58 ± 0.04
- probability of ryanodol-induced modification (RyR2 (ryanodol-modified); 20 µM ryanodol, 0 mV, with 5 µM Peptide A): 0.76 ± 0.05
- action on ryanodol-modified RyR2 or on ryanodol binding (RyR2 (ryanodol-modified); 20 µM ryanodol, 5 µM Peptide A, 0 mV): increased dwell times for ryanodol-modified states
- number of R substate events (RyR2 (ryanodol-modified); [5]): 98 events
- number of transitions R→Open (RyR2 (ryanodol-modified); [5]): 5 times
- number of transitions i→R+i (RyR2 (ryanodol-modified); [5]): 6 times
- decrease of probability of ryanodol modification from 0 to +20 mV (RyR2 (ryanodol-modified); n=6): 52 ± 11%
- relative rate of transition i→R+i (RyR2 (ryanodol-modified); ryanodol binding to IpTxA-modified channel, +10 mV): 14.6
- relative rate of transition Open→R (RyR2 (ryanodol-modified); ryanodol binding to open channel, +10 mV): 130
- relative rate of transition R+i→i (RyR2 (ryanodol-modified); ryanodol dissociation with IpTxA bound, +10 mV): 144
- preferred sequence of binding Open→R→R+i, share of cases (RyR2 (ryanodol-modified); ryanodol first, then IpTxA, +10 mV): 93%
- probability of full opening (RyR2 (ryanodol-modified); [6]): ~ 80%
- probability of ryanodol state (RyR2 (ryanodol-modified); [6]): ~ 20%
- total probability of ryanodol binding (R and R+i), increased (RyR2 (ryanodol-modified); with 50 nM IpTxA, all voltages tested but +30 mV): ~ 40%

Compound: TSAQKAKAEERKRRKMSRGL [Peptide A]
- [3H] ryanodine binding to SR microsomes (SR microsomes): enhances [^3H] ryanodine binding to SR microsomes

Compound: ryanodine
- effect of ryanodine on channel gating (ryanodine-modified RyR2; 2 µM ryanodine): channels are locked open; closures are brief and extremely rare
- slope conductance of modified state, of full openings (RyRs): ~ 40%
